STAT3 blocker: IL-6 driven STAT3 reporter inhibitors, primary screen, U3A cells, luciferase, luminescence, MLSCN library; IL-6 STAT3-luciferase reporter; host cell line lacks STAT1; AID 862, 2007; hit rate 0.89% among 190,000; inhibition, % at 5.5 µM;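 active means inhibition above the mean inhibition across all screened compounds plus 3 SD, cut at about 44% in these data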
Platelet DG rel: inhibitors of platelet dense granule secretion, primary screen, cell-based, MLPCN, human platelets; human platelet-rich plasma, SFLLRN dense granule ATP release, luminescence; inhibition, %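 (compounds screened at 7.5 µM in platelet-rich plasma)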; hit rate 0.22% among 300,000;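 active means mean replicate score, as percent of positive control, at or above 50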
STAT3 act: IL-6 driven STAT3 reporter potentiators, primary screen, U3A cells, luciferase, luminescence, MLSCN library; AID 871, 2007; hit rate 0.91% among 190,000; IL-6 STAT3-luciferase reporter; 100% = signal with IL-6 EC80 alone; activation (% of control), % at 5.6 µM;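 active means activation above the screen-wide mean of compound activation plus 3 SD, cut at about 130% in these data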
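Material: STAT1-lacking human U3A cells, STAT3 luciferase reporter | Benchmarks: IL-6-only wells as 100% reference | Probe or stimulus: IL-6 (33 ng/mL) | Timing: Compound 1 h, then IL-6 6 h at 37 °C | Detection: Luminescence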
STAT1 inh-1: STAT1 signaling inhibitors, primary screen, cell-based, HTS, luciferase reporter. NIH 3T3 STAT1-luciferase reporter, IFN-gamma, luminescence. inhibition, % at 5.5 µM. hit rate 0.35% among 200,000. AID 920, 2007;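 active means inhibition above a set limit, the mean inhibition across all tested compounds plus 3 SD, cut at about 34% in these data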
PERK inhibitor: block of dimerizer-induced PERK translation repression, primary screen, PERK inhibitor project, CHO PERK-DD cells, SEAP luminescence, HTS | Eukaryotic translation initiation factor 2-alpha kinase 3 (Homo sapiens), Q9NZJ5 | hit rate 0.17% among 220,000 | AID 1416, 2008 | CHO PERK-DD fusion, SEAP luminescence translation reporter | inhibition, % at 5.6 µM;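 active means inhibition above the mean inhibition of all tested compounds plus 3 SD, set separately per screening campaign, cut at about 2.9% in these data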;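 further: PERK kinase domain activated by AP20187 dimerizer at 100 nM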
STAT1 inh-2: STAT1 signaling inhibitors, confirmation, cell-based, HTS, luciferase reporter | shares compounds with STAT1 inh-1 | NIH 3T3 STAT1-luciferase reporter, IFN-gamma, luminescence | inhibition, % at 5.5 µM | hit rate 55% among 200 | AID 1263, 2008;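 active means triplicate mean inhibition exceeding the hit cutoff computed for the primary STAT1 screen, cut at about 35% in these data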
NFkB inh STAT1ct: NF-kB reporter inhibitors, TNF-alpha stimulated, counter-screen for STAT1 inhibitor project, cell-based, HEK293T, luciferase luminescence; shares compounds with STAT1 inh-1; TNF-alpha induced; inhibition, % at 5.7 µM; hit rate 30% among 200; AID 1303, 2008;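 active means inhibition above the mean of solvent-only control wells plus 3 SD of those wells, cut at about 15% in these data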
STAT3 inh STAT1c: STAT3 reporter inhibition by STAT1 hits, counter-screen for STAT1 inhibitor project, U3A cells, luciferase, luminescence, triplicate; hit rate 20% among 200; shares compounds with STAT1 inh-1; inhibition, % at 5.7 µM; IL-6 STAT3 luciferase reporter; cells lacking STAT1; AID 1310, 2008;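 active means inhibition above the mean of solvent-only control wells plus 3 SD, set per campaign, cut at about 25% in these data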
Hits are given with their value; 0 = inactive; - = no result given. This is a sample that favours compounds with a hit; in the whole collection about 1.4% have one here.

SMILES | STAT3 blocker | Platelet DG rel | STAT3 act | STAT1 inh-1 | PERK inhibitor | STAT1 inh-2 | NFkB inh STAT1ct | STAT3 inh STAT1c
CCOc1ccc(-c2nc(CSCC(=O)NCc3ccco3)c(C)o2)cc1 | 0 | 0 | 0 | 89.6 | 0 | 90.7 | 49.1 | 0
Clc1ccccc1N1CCN(c2ncnc3nc[nH]c23)CC1 | 0 | 0 | 0 | 36.6 | 0 | 0 | 0 | 0
CC(C)c1nnc(NC(=O)C2CCCN2C(=O)Nc2ccccc2[N+](=O)[O-])s1 (stereo not drawn) | 0 | 0 | 0 | 0 | 0 | - | - | -
CNC(=O)CN1C(=O)CSc2ncccc21 | 0 | 0 | 0 | 0 | 0 | - | - | -
COc1cccc(CNc2ncnc3cc(Cl)ccc23)c1 | 0 | 0 | 0 | 40.6 | 0 | 0 | 0 | 0
COc1ccc(CNC(=O)C(c2ccc(C)cc2)N(Cc2cccs2)C(=O)c2ccc3c(c2)OCCO3)cc1 (stereo not drawn) | 0 | 0 | 0 | 38.3 | 0 | 0 | 0 | 0
COc1cc(/C=C/C(=O)OCC(=O)NC(=O)NC(C)C)cc(S(=O)(=O)N2CCc3ccccc32)c1OC | 0 | 0 | 0 | 58.8 | 0 | 45.7 | 17.8 | 0
Cn1nnnc1Sc1ncnc2scc(-c3ccccc3)c12 | 0 | 0 | 0 | 43.9 | 0 | 49.4 | 0 | 0
CN=C1NN=C(c2cc(C)n(-c3c(C)n(C)n(-c4ccccc4)c3=O)c2C)CS1 | 0 | 0 | 0 | 0 | 0 | - | - | -
CCOC(=O)CS(=O)(=O)c1nc(-c2ccc(F)cc2)cc(C(F)(F)F)n1 | 0 | 0 | 0 | 34.4 | 0 | 46.0 | 21.6 | 0
O=S(=O)(CC(CN1CCCCC1)N1CCCCC1)c1ccc2ccccc2c1 (stereo not drawn) | 0 | 0 | 0 | 35.4 | 0 | 0 | 0 | 0
O=C(Nc1cccc(S(=O)(=O)C(F)F)c1)c1ccc(Cl)c(S(=O)(=O)N2CCOCC2)c1 | 0 | 0 | 0 | 0 | 0 | - | - | -
Cc1ccc(C(C)C)c(OCC(=O)N/N=C/c2cccn2C)c1 | - | 0 | - | - | 0 | - | - | -
COC(=O)c1ccccc1NC(=O)CSc1nc(Nc2ccccc2)nc(N2CCOCC2)n1 | - | 0 | - | - | - | - | - | -
CCOC(=O)C1CCN(CC(=O)Nc2c(C(=O)OC)[nH]c3ccc(Cl)cc23)CC1 | 0 | 0 | 0 | 36.8 | 0 | 0 | 0 | 28.9
O=C(c1ccco1)N1CCN(c2ncnc3c2[nH]c2ccc(Br)cc23)CC1 | 0 | 0 | 0 | 37.0 | 0 | 37.2 | 0 | 0
CCOCCCNc1ncnc2c1[nH]c1ccccc12 | 0 | 0 | 0 | 0 | 0 | - | - | -
COc1ccc(NC(=O)Cc2ccccc2)cn1 | 0 | 0 | 0 | 0 | 0 | - | - | -
Cc1cc(=O)n(C(NC(=O)c2ccccc2)C(=O)c2ccccc2)cn1 (stereo not drawn) | 0 | 0 | 0 | 41.7 | 0 | 45.8 | 0 | 0
Cc1ccn2cc(C34CC5CC(CC(C5)C3)C4)nc2c1 | 0 | 0 | 0 | 0 | 0 | - | - | -
O=C(c1ccco1)N1CCN(c2ccnc3cc(Cl)ccc23)CC1 | 0 | 0 | 0 | 35.4 | 0 | 43.5 | 24.4 | 0
CCOc1ccc(S(=O)(=O)N2CCCC(C(=O)NC3CCCC3)C2)cc1 (stereo not drawn) | - | 0 | - | - | - | - | - | -
COC(=O)c1ccc(NC(=O)c2ccccc2C(=O)Nc2ccc(C(=O)OC)cc2)cc1 | - | 0 | - | - | - | - | - | -
CCOC(=O)N1CCN(c2ncnc3c2[nH]c2ccc(F)cc23)CC1 | 0 | 0 | 0 | 54.2 | 0 | 61.0 | 19.0 | 36.9
COc1ccc(C=Nc2cccnc2N)cc1 | - | 0 | - | - | - | - | - | -
SMILES | STAT3 blocker | Platelet DG rel | STAT3 act | STAT1 inh-1 | PERK inhibitor | STAT1 inh-2 | NFkB inh STAT1ct | STAT3 inh STAT1c
O=C(c1ccc(S(=O)(=O)N2CCCC2)cc1)N1CCC(CN2C(=O)c3cccc4cccc(c34)C2=O)CC1 | - | 0 | - | - | 0 | - | - | -
O=C(COc1ccccc1)Nc1nc(-c2ccc(S(=O)(=O)N3CCOCC3)cc2)cs1 | 0 | 0 | 0 | 0 | 0 | - | - | -
Nc1ccc(-c2nc3c(Cl)cc(N)cc3[nH]2)cc1 | 0 | 0 | 0 | 41.2 | 0 | 0 | 35.2 | 28.1
O=C(NC(=S)NC(c1ccccc1)c1ccncc1)c1ccccc1 (stereo not drawn) | 0 | 0 | 0 | 62.1 | 0 | 56.7 | 20.1 | 0
Cc1cccc(-n2cc(-c3ccccc3)c3c(N4CCOCC4)ncnc32)c1 | 0 | 0 | 0 | 37.8 | 0 | 0 | 0 | 0
CC1=NC(=O)C(N=Nc2ccccc2C(=O)O)N1c1ccccc1 (stereo not drawn) | 0 | 0 | 0 | 64.9 | 0 | 49.5 | 15.8 | 0
COc1cccc(C(=O)Nc2nnc(SCC(=O)Nc3ccc(NC(C)=O)cc3)s2)c1 | - | 0 | - | - | - | - | - | -
CCOc1ccc(-c2nc(CSCC(=O)NC3CC3)c(C)o2)cc1 | - | 0 | - | - | - | - | - | -
CCC(=O)Nc1ccc(-c2nc3ccccc3c(=O)o2)cc1 | 0 | 0 | 0 | 39.3 | 0 | 0 | 0 | 0
CCCn1nc(C(=O)OCC(=O)c2c(N)n(C)c(=O)n(C)c2=O)c2ccccc2c1=O | 0 | 0 | 0 | 48.6 | 0 | 0 | 0 | 0
CCOC(=O)N1CCC(N2C(=O)c3ccccc3C2Nc2cccnc2)CC1 (stereo not drawn) | 0 | 0 | 0 | 34.4 | 0 | 0 | 0 | 0
CC(=O)Cc1nsc(NC(=O)c2ccc(COc3ccccc3C)o2)n1 | - | 0 | - | - | - | - | - | -
Clc1ccc(C[n+]2cc(-c3ccccc3)n3c2CCCCC3)c(Cl)c1 | 0 | 0 | 0 | 39.7 | 0 | 0 | 0 | 25.6
O=c1c2[nH]c3cccc(Cl)c3c2ncn1Cc1ccco1 | - | 0 | - | - | 0 | - | - | -
Cc1cccc(NC(=O)CN(C)S(=O)(=O)c2ccc(Cl)cc2)n1 | 0 | 0 | 0 | 0 | 0 | - | - | -
COc1cccc(-c2nc(-c3ccccc3)no2)c1 | 0 | 0 | 0 | 0 | 0 | - | - | -
CS(=O)(=O)c1nc(-c2ccc(F)cc2)cc(C(F)(F)F)n1 | 0 | 0 | 0 | 44.5 | 0 | 38.6 | 0 | 0
O=C(C1CCC(CNS(=O)(=O)c2cccc3nsnc23)CC1)N1CCN(c2ccccn2)CC1 (stereo not drawn) | 0 | 0 | 0 | 35.2 | 0 | 0 | 0 | 0
O=[N+]([O-])c1cccc(N/N=C/c2cccc(O)c2O)c1 | 0 | 0 | 0 | 0 | 0 | - | - | -
Cc1cc(NC(=O)CSc2nnc(C)n2C)no1 | - | 0 | - | - | - | - | - | -
CCOC(=O)N1CCN(c2ncnc3c2[nH]c2ccc(OC)cc23)CC1 | 0 | 0 | 0 | 53.2 | 0 | 44.0 | 20.8 | 0
c1ccc2c(C3=NNC(=NC4CCCCC4)SC3)c[nH]c2c1 | 0 | 0 | 0 | 0 | 0 | - | - | -
Cc1sc(-c2ccncc2)nc1OC(=O)c1ccc(F)cc1F | 0 | 0 | 0 | 51.4 | 0 | 0 | 0 | 0
Cn1nnnc1Sc1ncnc2scc(-c3ccc(F)cc3)c12 | 0 | 0 | 0 | 37.5 | 0 | 50.0 | 0 | 0
